Data set [1] has as its system Blood. As to the kind of experiment: Inhibition of LPS-induced TNFalpha release in human whole blood after 24 hrs by ELISA. It counts as functional, tissue-based. (In general: An ELISA detects its analyte on a solid surface through an enzyme-linked reagent.)
In data set [2] the target is T1, Mitogen-activated protein kinase 14 (Homo sapiens, UniProt Q16539).
For data set [3], the system named is Liver microsomes. Put plainly: Metabolic stability in human liver microsomes in absence of NADPH. Type of data set: ADME, Microsome. (Liver microsomes are vesicles of endoplasmic reticulum, rich in cytochrome P450 enzymes.)
Data set [4] has as its system Liver microsomes. Put plainly: Metabolic stability in rat liver microsomes in absence of NADPH. It counts as ADME, Microsome.
Data set [5] can be described thus: Metabolic stability in rat liver microsomes assessed as compound turnover at 5 uM after 30 mins in presence of NADPH. The following applies: read-out: Drug metabolism. Type of data set: ADME, Microsome. In outline:
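5 µM test compound incubated with rat or human hepatic microsomes (1 mg/mL) plus NADPH for 30 min at 37 °C; result given as % turnover.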

Data set [6] is described as follows: Metabolic stability in human liver microsomes assessed as compound turnover at 5 uM after 30 mins in presence of NADPH. Type of data set: ADME, Microsome. Particulars: read-out: Drug metabolism.
For data set [7], the system named is Liver microsomes. Put plainly: Metabolic stability in human liver microsomes assessed as compound turnover at 5 uM after 30 mins in absence of NADPH. Type of data set: ADME, Microsome. Particulars: 0.5 h.
Data set [8] relates to CHO. Put plainly: Cytotoxicity against CHO cells. The following applies: Cricetulus griseus. Type of data set: cell-based.
In data set [9] the target is T1, Mitogen-activated protein kinase 14. Put plainly: Inhibition of human p38alpha using biotinylated ATF2 as substrate at 60 uM preincubated for 1 hr measured after 1 hr by FRET assay.
Data set [10] in a line: Apparent passive permeability from apical to basolateral side of the human Caco2 cells at 12.5 uM. Particulars: Caco-2. It counts as ADME, cell-based. In a few lines:
(§1)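 Passive permeability across Caco-2 monolayer measured with 12.5 µM test compound in both directions (apical-to-basal and basal-to-apical); Papp reported in 10^-6 cm/s.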
(Passage across Caco-2 layers is used to estimate intestinal permeability.)

A short description of data set [11]: Apparent passive permeability from basolateral to apical side of the human Caco2 cells at 12.5 uM. It counts as ADME, cell-based. The following applies: Caco-2. In outline:
as §1

Data set [12] deals with CHO. As to the kind of experiment: Cytotoxicity against CHO cells at 200 uM. Type of data set: cell-based, Cricetulus griseus. The following applies: chinese hamster.
Data set [13] can be described thus: Half life in rat at 1 mg/kg, iv. The following applies: in vivo. On the set-up: dose 1 mg/kg, route intravenous. It counts as ADME, organism-based.
Data set [14] in a line: Cmax in rat at 1 mg/kg, iv. Particulars: in vivo. Type of data set: ADME, organism-based. On the set-up: dose 1 mg/kg, route intravenous.
Data set [15] in a line: Clearance in rat at 1 mg/kg, iv. Type of data set: ADME, organism-based. On the set-up: dose 1 mg/kg, route intravenous. The following applies: in vivo.
Data set [16] in a line: AUC (0 to infinity) in rat at 1 mg/kg, iv. Type of data set: ADME, organism-based. On the set-up: time infinity, dose 1 mg/kg, route intravenous. The following applies: plasma.
Data set [17] is described as follows: Volume of distribution at steady state in rat at 1 mg/kg, iv. It counts as ADME, organism-based. On the set-up: dose 1 mg/kg, route intravenous. The following applies: in vivo, read-out: Vdss.
Data set [18] in a line: Mean residence time in rat at 1 mg/kg, iv. Type of data set: ADME, organism-based. On the set-up: dose 1 mg/kg, route intravenous. The following applies: in vivo.
The nature of data set [19]: Cmax in rat at 10 mg/kg, po. Type of data set: ADME, organism-based. On the set-up: dose 10 mg/kg, route oral. The following applies: in vivo.
Data set [20] in a line: AUC (0 to infinity) in rat at 10 mg/kg, po. On the set-up: time infinity, dose 10 mg/kg, route oral. Particulars: plasma. Type of data set: ADME, organism-based.
Data set [21] can be described thus: Oral bioavailability in rat at 10 mg/kg. Type of data set: ADME, organism-based. Particulars: in vivo.

T1 sequence (Q16539 whole entry): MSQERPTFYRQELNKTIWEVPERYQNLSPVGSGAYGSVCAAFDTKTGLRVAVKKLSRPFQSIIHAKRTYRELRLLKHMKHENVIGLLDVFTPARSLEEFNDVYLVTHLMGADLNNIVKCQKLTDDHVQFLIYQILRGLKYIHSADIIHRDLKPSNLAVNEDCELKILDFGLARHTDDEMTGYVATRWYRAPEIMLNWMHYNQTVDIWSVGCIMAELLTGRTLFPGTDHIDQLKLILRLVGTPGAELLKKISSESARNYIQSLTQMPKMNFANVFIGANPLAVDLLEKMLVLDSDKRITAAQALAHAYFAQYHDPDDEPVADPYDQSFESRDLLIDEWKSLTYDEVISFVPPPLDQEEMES

What is called IC50 is the midpoint of a concentration-inhibition curve. Low values mean greater potency in that assay, high ones weaker potency in that assay. For `Cc1ccn2c(N)nnc2c1-c1ccc2c(c1)NC(=O)C21CCCC1`, the IC50 was 2.11 µM in data set [1] and 0.034 µM in data set [2].

Take `Cc1ccc(-c2ncn[nH]2)cc1-c1ccc2c(c1)NC(=O)C21CCCC1`: the midpoint of inhibition in [1], the IC50, lay at 0.253 µM.

For the compound `Cc1ccc2c(N)noc2c1-c1ccc2c(c1)NC(=O)C21CCC(F)(F)CC1`, the values for the IC50 in data set [1] and in data set [2] were 0.137 µM and 0.0012 µM, respectively.

`Cc1ncc(-c2ccc(C)c(-c3ccc4c(c3)NC(=O)C43CCOCC3)c2)[nH]1`: the Stability entry in data set [3] and in data set [4] was “Stable” throughout. The IC50 in data set [2] amounted to 0.88 µM.

Turning to `Cc1ccc2c(N)noc2c1-c1ccc2c(c1)NC(=O)C2(C)C`, 0.731 µM corresponded to half-maximal inhibition in data set [1] (IC50).

For the compound `Cc1nnc(-c2ccc(C)c(-c3ccc4c(c3)NC(=O)C43CCC(F)(F)CC3)c2)[nH]1`, the results for the half-inhibitory concentration (IC50) in data set [1] and in data set [8] were 0.098 µM and 20 µM, respectively. In addition, the values for the metabolised at 0.5 h, 5 µM in data set [5] and in data set [6] were 5% and less than 5%, respectively. The Stability result in [7] was “Stable”.

One may read the inhibition as how much of the control response was suppressed. High values mean a strong effect, low ones a weak effect. Turning to `Cc1ccc2c(N)n[nH]c2c1-c1ccc2c(c1)NC(=O)C21CCOCC1`, in [9], the inhibition was 60%.

In data set [1], `Cc1nnc(-c2ccc(C)c(-c3ccc4c(c3)NC(=O)C43CCC3)c2)[nH]1` came in with an IC50 of 0.624 µM.

Broadly, the Papp A→B is the apparent permeability from the apical to the basolateral side of a cell layer. Usually Papp B→A stands for how fast a substance crosses the layer from the basolateral side. By half-life is commonly meant the time needed for the level to fall by half in the phase considered. A higher half-life goes with slow decline. A word on the Cmax: it is the peak of the concentration-time curve. What is called clearance is the volume of plasma or blood freed of the substance per unit of time. A higher clearance goes with efficient removal. As usually defined, the AUC(0-inf) is total exposure, with the tail of the curve extrapolated. The low end stands for low exposure, the high end for high exposure. By MRT is commonly meant a mean duration of stay, worked out from the concentration-time curve. Broadly, the bioavailability is the share of a dose that reaches the circulation, judged against a reference dose that is usually intravenous. A higher bioavailability goes with much systemic uptake. Consider `Cc1ccc2c(N)noc2c1-c1ccc2c(c1)NC(=O)C21CCOCC1`, for which the IC50 in [1] was determined as 0.145 µM; in data set [2], 0.005 µM. In addition, the metabolised at 0.5 h, 5 µM in data set [5] is 9%; in data set [6] it was 3%. The Stability result in data set [7] is given as “Stable”. Moreover, the Papp A→B at 12.5 µM in [10] came to 280 nm/s. For the same compound, in data set [11], the Papp B→A at 12.5 µM was 160 nm/s. In data set [12], this compound showed an Activity of 16%. In data set [13], this compound gave a half-life of 1.9 h. For the same compound, the Cmax in [14] came to 0.752 µg/mL; in data set [19], 0.141 µg/mL. For the same compound, in data set [15], the clearance was 0.828 L/h/kg. Moreover, the AUC(0-inf) in data set [16] is 1.23 µg·h/mL; in data set [20] it was 0.961 µg·h/mL. The Vd in data set [17] turned out to be 2 L/kg. Further, in data set [18], the MRT is 2.5 h. The compound also displayed a bioavailability in [21] of 8%.

In [1], `Cc1ccc2c(NC3CC3)noc2c1-c1ccc2c(c1)NC(=O)C21CCC(F)(F)CC1` yielded a half-inhibitory concentration (IC50) of 0.0107 µM. Moreover, the metabolised at 0.5 h, 5 µM was 25% in data set [5] and 32% in [6]. Besides, the Stability entry in data set [7] was “Stable”. The apparent permeability from apical to basolateral (Papp A→B) at 12.5 µM in data set [10] was determined as 100 nm/s. In [11], the Papp B→A at 12.5 µM was 40 nm/s. In data set [12], this compound displayed an Activity of 56%.

Turning to `Cc1ccc2c(NC3CC3)noc2c1-c1ccc2c(c1)NC(=O)C21CCOCC1`, the values for the IC50 in data set [1], in [8] and in data set [2] were 0.0084 µM, 49 µM and 0.00016 µM, respectively. The metabolised at 0.5 h, 5 µM came to 18% in data set [5] and 26% in data set [6]. The Stability result in data set [7] was “Stable”. Also, in [10], the Papp A→B at 12.5 µM was 260 nm/s. Moreover, the Papp B→A at 12.5 µM in data set [11] was found to be 160 nm/s. In data set [13], the half-life was 2.9 h. The figures for the Cmax in data set [14] and in data set [19] were 1.48 µg/mL and 0.479 µg/mL, respectively. Besides, in [15], the clearance worked out at 0.192 L/h/kg. Besides, the AUC(0-inf) in [16] was 5.27 µg·h/mL; in data set [20], 3.37 µg·h/mL. The Vd in data set [17] is 0.8 L/kg. This compound also displayed an MRT in data set [18] of 4.6 h. The bioavailability in data set [21] amounted to 6%.

For `O=C1Nc2cc(-c3cccc4c(NC5CC5)noc34)ccc2C12CCCC2`, the figures for the IC50 in data set [1] and in [2] were 1.26 µM and 0.038 µM, respectively.
